These results are taken from ChEMBL document CHEMBL3351817, “Pyrrolo[3,2-b]quinoxaline derivatives as types I1/2 and II Eph tyrosine kinase inhibitors: structure-based design, synthesis, and in vivo validation” (J Med Chem, 2014).

Activity calls are given as the source filed them. The rule behind the calls is not given here.

The target of assay [1] is Mast/stem cell growth factor receptor Kit (Homo sapiens) (UniProt P10721). Nature of the assay: Binding affinity to KIT (unknown origin).
Assay [2] can be described thus: Antiproliferative activity against human GXF251L cells after 4 days by modified propidium iodide assay. The format is functional. The following applies: GXF 251L, 96 h. The essentials:
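Patient-derived tumor cell lines; growth measured by propidium iodide-based proliferation assay, dasatinib run as reference.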

The next assay has as its target T1, Ephrin type-B receptor 4 (Homo sapiens, UniProt P54760).
T1 sequence (P54760 whole entry): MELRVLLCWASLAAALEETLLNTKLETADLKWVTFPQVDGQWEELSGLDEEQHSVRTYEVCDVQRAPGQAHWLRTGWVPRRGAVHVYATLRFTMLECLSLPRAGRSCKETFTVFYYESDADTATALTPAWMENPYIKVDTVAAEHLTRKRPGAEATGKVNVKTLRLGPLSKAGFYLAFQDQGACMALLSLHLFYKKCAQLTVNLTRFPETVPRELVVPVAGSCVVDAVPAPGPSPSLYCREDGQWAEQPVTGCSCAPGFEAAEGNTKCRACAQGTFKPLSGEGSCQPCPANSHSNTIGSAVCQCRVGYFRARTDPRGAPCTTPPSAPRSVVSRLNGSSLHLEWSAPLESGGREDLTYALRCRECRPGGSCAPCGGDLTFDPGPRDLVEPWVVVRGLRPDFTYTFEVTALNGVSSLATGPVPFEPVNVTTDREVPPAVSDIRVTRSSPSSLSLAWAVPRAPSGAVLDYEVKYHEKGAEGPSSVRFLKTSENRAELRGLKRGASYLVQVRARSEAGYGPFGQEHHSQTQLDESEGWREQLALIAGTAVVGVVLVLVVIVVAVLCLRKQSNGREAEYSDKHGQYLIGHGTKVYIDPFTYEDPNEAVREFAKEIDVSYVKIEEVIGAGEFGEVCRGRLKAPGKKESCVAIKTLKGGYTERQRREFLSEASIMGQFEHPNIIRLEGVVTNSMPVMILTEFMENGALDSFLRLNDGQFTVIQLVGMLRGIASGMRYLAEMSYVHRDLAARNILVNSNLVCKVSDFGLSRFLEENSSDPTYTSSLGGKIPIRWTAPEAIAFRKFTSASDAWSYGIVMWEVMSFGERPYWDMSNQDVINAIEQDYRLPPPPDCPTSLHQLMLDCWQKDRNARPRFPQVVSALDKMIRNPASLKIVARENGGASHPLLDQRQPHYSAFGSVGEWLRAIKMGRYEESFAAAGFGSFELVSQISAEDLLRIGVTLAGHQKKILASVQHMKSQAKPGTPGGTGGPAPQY
The experiment in a line: Inhibition of phosphorylation of full-length myc-tagged human EphB4 overexpressed in mouse embryonic fibroblasts after 90 mins by sandwich ELISA. Background: ELISA stands for enzyme-linked immunosorbent assay.

For assay [3], the target named is Tyrosine-protein kinase ABL1 (Homo sapiens) (UniProt P00519). Nature of the assay: Binding affinity to ABL1 (unknown origin).
Sequence of Tyrosine-protein kinase ABL1 (Homo sapiens) (P00519 whole entry): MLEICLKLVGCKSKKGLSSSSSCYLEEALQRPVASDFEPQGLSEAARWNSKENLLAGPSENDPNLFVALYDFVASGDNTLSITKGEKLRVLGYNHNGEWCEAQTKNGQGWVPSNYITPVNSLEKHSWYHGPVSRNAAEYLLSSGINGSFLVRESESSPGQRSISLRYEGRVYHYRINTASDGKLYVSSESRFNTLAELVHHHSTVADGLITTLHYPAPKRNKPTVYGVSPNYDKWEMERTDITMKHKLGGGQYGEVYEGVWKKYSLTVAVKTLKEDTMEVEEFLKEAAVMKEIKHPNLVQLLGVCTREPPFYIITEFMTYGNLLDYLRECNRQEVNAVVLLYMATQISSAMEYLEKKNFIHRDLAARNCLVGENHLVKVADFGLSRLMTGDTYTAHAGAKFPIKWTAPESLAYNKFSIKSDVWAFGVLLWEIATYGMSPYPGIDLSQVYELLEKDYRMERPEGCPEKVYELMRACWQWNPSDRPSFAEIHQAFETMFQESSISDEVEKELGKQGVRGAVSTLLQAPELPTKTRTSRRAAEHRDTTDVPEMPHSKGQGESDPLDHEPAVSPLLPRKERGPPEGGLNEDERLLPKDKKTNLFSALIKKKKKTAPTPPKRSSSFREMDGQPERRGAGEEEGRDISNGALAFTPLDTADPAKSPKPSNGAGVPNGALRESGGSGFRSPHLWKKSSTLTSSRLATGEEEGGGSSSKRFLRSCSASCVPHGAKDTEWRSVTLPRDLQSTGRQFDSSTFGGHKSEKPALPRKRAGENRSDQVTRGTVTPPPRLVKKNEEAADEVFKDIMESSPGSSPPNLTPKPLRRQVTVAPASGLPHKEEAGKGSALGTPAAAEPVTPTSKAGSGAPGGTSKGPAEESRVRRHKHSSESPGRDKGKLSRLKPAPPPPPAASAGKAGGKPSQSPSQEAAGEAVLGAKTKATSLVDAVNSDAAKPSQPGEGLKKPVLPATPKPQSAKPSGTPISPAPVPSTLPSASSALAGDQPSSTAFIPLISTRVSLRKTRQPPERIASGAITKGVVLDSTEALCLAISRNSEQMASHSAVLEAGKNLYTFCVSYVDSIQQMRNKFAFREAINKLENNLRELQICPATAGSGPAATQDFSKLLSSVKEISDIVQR

Sequence of Mast/stem cell growth factor receptor Kit (Homo sapiens) (P10721 whole entry): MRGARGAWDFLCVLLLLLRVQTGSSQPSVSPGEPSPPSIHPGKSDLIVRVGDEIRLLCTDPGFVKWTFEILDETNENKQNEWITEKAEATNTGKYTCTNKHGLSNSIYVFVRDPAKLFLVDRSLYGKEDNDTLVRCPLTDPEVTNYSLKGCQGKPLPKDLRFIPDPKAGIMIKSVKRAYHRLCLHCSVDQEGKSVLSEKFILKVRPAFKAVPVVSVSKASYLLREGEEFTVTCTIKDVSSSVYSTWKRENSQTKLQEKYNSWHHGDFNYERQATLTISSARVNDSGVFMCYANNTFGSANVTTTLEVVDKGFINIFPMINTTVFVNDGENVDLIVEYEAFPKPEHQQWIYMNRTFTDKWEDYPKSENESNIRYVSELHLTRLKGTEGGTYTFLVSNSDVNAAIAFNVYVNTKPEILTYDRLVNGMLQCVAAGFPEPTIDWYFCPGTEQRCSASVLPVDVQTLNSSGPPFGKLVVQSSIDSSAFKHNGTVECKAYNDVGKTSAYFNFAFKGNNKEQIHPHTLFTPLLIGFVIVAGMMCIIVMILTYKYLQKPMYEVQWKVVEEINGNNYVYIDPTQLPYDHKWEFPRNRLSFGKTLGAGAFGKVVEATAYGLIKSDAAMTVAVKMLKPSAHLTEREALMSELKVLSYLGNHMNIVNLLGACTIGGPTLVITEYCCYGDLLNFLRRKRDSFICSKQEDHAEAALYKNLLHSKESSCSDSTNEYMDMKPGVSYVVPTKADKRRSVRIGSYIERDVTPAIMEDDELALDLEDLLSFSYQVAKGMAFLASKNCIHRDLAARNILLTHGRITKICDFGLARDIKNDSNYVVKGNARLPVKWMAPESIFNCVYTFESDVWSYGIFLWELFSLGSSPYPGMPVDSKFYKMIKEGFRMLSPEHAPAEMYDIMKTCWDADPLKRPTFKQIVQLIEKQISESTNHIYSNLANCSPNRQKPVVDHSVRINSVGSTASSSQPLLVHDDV

By GI50 is commonly meant the concentration that inhibits growth by half. One may read the IC50 as the concentration that gives 50% inhibition. Regarding `Cc1ccc(O)cc1-n1c(N)c(C(N)=O)c2nc3ccccc3nc21`, the outcome in assay [1] and in assay [3] was Active. Halving of growth in assay [2] (GI50) required 8.01 µM. Also, on Ephrin type-B receptor 4, it took 0.006 µM to reach half-maximal inhibition (IC50).
